ChEMBL document CHEMBL2146467, “Generation and exploration of new classes of antitubercular agents: The optimization of oxazolines, oxazoles, thiazolines, thiazoles to imidazo[1,2-a]pyridines and isomeric 5,6-fused scaffolds” (Bioorg Med Chem, 2012)
Values after ≈ are worked out from the molar mass of the structure shown.

Tests used:
[1] = system: Mycobacterium tuberculosis; assay: Antimycobacterial activity against Mycobacterium tuberculosis H37Rv ATCC 27294 culture in 7H12 media after 7 days by microplate alamar blue assay; type: functional; details: H37Rv ATCC 27294, 168 h
Procedure, shortened: (§1)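 Replicating Mtb H37Rv. The MIC is the concentration that inhibits growth of 90% of organisms. Media by line: GAS is glycerol-alanine-salts. GAST is iron-deficient glycerol-alanine-salts with Tween 80. 7H12 is 7H9 broth base with BSA, casein hydrolysate, catalase and palmitic acid. Values are reported in μM.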

[2] = system: Mycobacterium tuberculosis; assay: Antimycobacterial activity against drug-sensitive Mycobacterium tuberculosis isolate 2 after 14 days; type: functional; details: isolate 2, 336 h
[3] = system: Mycobacterium tuberculosis; assay: Antimycobacterial activity against isoniazid-,rifampin-,ethambutol-,kanamycin-,paraaminosalicylic acid-resistant Mycobacterium tuberculosis after 14 days; type: functional; details: 336 h
[4] = system: Vero; assay: Cytotoxicity against african green monkey Vero cells after 72 hrs by CellTiter assay; type: cell-based; details: Chlorocebus sabaeus
[5] = system: Mycobacterium tuberculosis; assay: Antimycobacterial activity against Mycobacterium tuberculosis H37Rv ATCC 27294 culture in GAST media after 7 days by microplate alamar blue assay; type: functional; details: H37Rv ATCC 27294, 168 h; procedure, shortened: as §1
[6] = system: Mycobacterium tuberculosis; assay: Antimycobacterial activity against Mycobacterium tuberculosis H37Rv ATCC 27294 culture in GAS media after 7 days by microplate alamar blue assay; type: functional; details: H37Rv ATCC 27294, 168 h; procedure, shortened: as §1
[7] = system: Mycobacterium tuberculosis; assay: Antimycobacterial activity against isoniazid-,rifampin-,ethambutol-,pyrazinamide-,streptomycin-,kanamycin-,paraaminosalicylic acid-resistant Mycobacterium tuberculosis after 14 days; type: functional; details: 336 h
[8] = system: Mycobacterium tuberculosis; assay: Antimycobacterial activity against drug-sensitive Mycobacterium tuberculosis isolate 1 after 14 days; type: functional; details: isolate 1, 336 h
[9] = system: Mycobacterium tuberculosis; assay: microbe, parasite or virus in culture; type: functional; details: H37Rv
[10] = Chemical stability in simulated gastric fluid assessed as compound remaining at 50 uM after 15 mins by LC/MS analysis; type: physicochemical; details: read-out: Stability
[11] = Metabolic stability in Sprague-Dawley rat liver microsomes assessed as compound remaining at 20 uM after 15 mins by LC/MS analysis; type: ADME, Microsome; details: read-out: Stability
[12] = system: Mycobacterium avium; assay: Antimycobacterial activity against Mycobacterium avium; type: functional
[13] = system: Escherichia coli; assay: Antibacterial activity against Escherichia coli; type: functional
[14] = system: Staphylococcus aureus; assay: Antibacterial activity against Staphylococcus aureus; type: functional
[15] = system: Mycobacterium kansasii; assay: Antimycobacterial activity against Mycobacterium kansasii; type: functional

| Structure (SMILES) | MIC90 [1] | MIC90 [2] | MIC90 [3] | IC50 [4] | MIC90 [5] | MIC90 [6] | MIC90 [7] | MIC90 [8] | MIC90 [9] | remaining at 0.25 h, 50 µM [10] | remaining at 0.25 h, 20 µM [11] | MIC [12] | MIC [13] | MIC [14] | MIC [15] |
| --- | --- | --- | --- | --- | --- | --- | --- | --- | --- | --- | --- | --- | --- | --- | --- |
| O=C(OCc1ccccc1)c1csc(-c2ccccc2)n1 | 7.2 µM (≈ 2.13 µg/mL) | 8.5 µM (≈ 2.51 µg/mL) | 4.2 µM (≈ 1.24 µg/mL) | > 128 µM | 6.2 µM (≈ 1.83 µg/mL) | 6 µM (≈ 1.77 µg/mL) |  |  |  |  |  |  |  |  |  |
| O=[N+]([O-])c1cn2c(n1)OC[C@@H](OCc1ccc(OC(F)(F)F)cc1)C2 [PRETOMANID] |  | > 13.9 µM | 0.45 µM (≈ 0.162 µg/mL) |  |  |  | 0.45 µM (≈ 0.162 µg/mL) | 0.45 µM (≈ 0.162 µg/mL) |  |  |  |  |  |  |  |
| O=C(OCc1ccccc1)c1coc(-c2ccccc2)n1 | 3.9 µM (≈ 1.09 µg/mL) | 2.2 µM (≈ 0.614 µg/mL) | 1.1 µM (≈ 0.307 µg/mL) |  | 0.49 µM (≈ 0.137 µg/mL) | 5.7 µM (≈ 1.59 µg/mL) |  |  | 37 µM (≈ 10.3 µg/mL) | 1.8% | 2.7% |  |  |  |  |
| O=C(OCc1ccccc1)[C@@H]1COC(c2ccccc2)=N1 | 16.6 µM (≈ 4.67 µg/mL) |  |  | > 128 µM | 4.4 µM (≈ 1.24 µg/mL) | 4.9 µM (≈ 1.38 µg/mL) |  |  | 63 µM (≈ 17.7 µg/mL) | 1.7% | 2.8% |  |  |  |  |
| Cc1ccn2c(C(=O)NCc3ccccc3)c(C)nc2c1 | 2.3 µM (≈ 0.642 µg/mL) |  |  | > 128 µM | 2 µM (≈ 0.559 µg/mL) | 0.7 µM (≈ 0.196 µg/mL) |  |  | 54 µM (≈ 15.1 µg/mL) | 100% | 90% | 1.3 µM (≈ 0.363 µg/mL) | > 50 µM | > 50 µM | 1.3 µM (≈ 0.363 µg/mL) |
| NNC(=O)c1ccncc1 [ISONIAZID] | 0.37 µM (≈ 0.0507 µg/mL) |  |  | > 128 µM |  | 0.22 µM (≈ 0.0302 µg/mL) |  |  | > 512 µM |  |  |  |  |  |  |
| O=C(Nc1ccccc1)c1coc(-c2ccccc2)n1 |  |  |  | > 128 µM | 28 µM (≈ 7.4 µg/mL) | 11 µM (≈ 2.91 µg/mL) |  |  | 50 µM (≈ 13.2 µg/mL) |  |  |  |  |  |  |
| Cc1ccn2c(C(=O)OCc3ccccc3)c(-c3ccccc3)nc2c1 | < 0.195 µM |  |  | > 50 µM |  | < 0.195 µM |  |  | 21.7 µM (≈ 7.43 µg/mL) |  |  |  |  |  |  |
| Cc1ccn2c(C(=O)NCc3ccccc3)c(-c3ccccc3)nc2c1 | 2.9 µM (≈ 0.99 µg/mL) |  |  | > 50 µM |  | 0.6 µM (≈ 0.205 µg/mL) |  |  | > 50 µM |  |  |  |  |  |  |
| O=C(OCc1ccccc1)c1cc(-c2ccccc2)on1 | 0.8 µM (≈ 0.223 µg/mL) |  |  | > 50 µM |  | 2.2 µM (≈ 0.614 µg/mL) |  |  | 28 µM (≈ 7.82 µg/mL) |  |  |  |  |  |  |
| Cc1ccn2c(C(=O)OCc3ccccc3)c(C)nc2c1 | < 0.195 µM | < 0.04 µM | < 0.04 µM | > 50 µM |  | < 0.195 µM | < 0.04 µM | < 0.04 µM | 34.8 µM (≈ 9.76 µg/mL) |  |  |  |  |  |  |
